Bioassay records (PubChem BioAssay)
Hsp70 activator: transcriptional activators of Hsp70 | HeLa Hsp70 promoter luciferase reporter, luminescence; scaled: vehicle 0, proteasome-inhibitor control 100% | activation, % at 10 µM | 0.04% of 200,000 active;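 active = activation above the mean across all tested compounds plus 3 SD, cutoff set per campaign, cut at about 5.5% in these data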
HSF1 inh: HSF1 inhibition; NIH3T3-HGL HSE-luciferase, MG132-induced, luminescence 8 h; hits give low values; activity change, negative = inhibition, % at 7.5 µM (by protocol); 0.77% of 300,000 active; AID 2098;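 active = more than half of replicate wells show activity change below -50%, luminescence cut by over half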;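 also: luciferase reports HSF-1 transcriptional activity via heat shock element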
HSF-1 act: increases HSF-1 driven luciferase reporter signal; NIH3T3-HGL HSF-1 luciferase reporter, MG132, 8 h; 100% = twice DMSO control signal; AID 504408; 1.7% of 300,000 active; activation, % at 9 µM;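 active = mean replicate activation of at least 50% with a set share of replicates each reaching 50%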
L major viab: inhibitors of Leishmania major promastigote growth; 9% of 200,000 active; Leishmania major promastigotes, resazurin fluorescence viability; inhibition, % at 10 µM; in the data active = inhibition above about 50%;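 also: promastigotes grown with compound for 44 hours at 28 °C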
T cruzi repl: blocks replication of Trypanosoma cruzi. AID 1885. T. cruzi beta-gal in NIH3T3, luminescence, 90 h. 1.4% of 300,000 active. inhibition, % (test concentration not listed);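 active = mean inhibition across valid replicates above about 55%, limit read from the data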;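 also: signal also drops with host cell toxicity which is not excluded here; higher percent means less beta-gal luminescence so fewer parasites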
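Assay system: NIH/3T3 host cells with β-galactosidase reporter T. cruzi; input: 5,000 host fibroblasts per well; compound: single 50 nL compound addition per well in DMSO; timing: ≥90 h infection period, 3 h prior cell attachment; measured by: GalScreen β-gal luminescence, detergent lysis, 60 min; evaluation: percent inhibition of parasite-derived β-gal signal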
Of the large screens only hits and unclear results are named; the others gave an inactive call. Many of the other results were omitted from the sample, so hits are more common in it than they were.

O=C(CCc1nc2ccccc2c(=O)[nH]1)OCc1ccc(-c2ccccc2)cc1	L major viab 93.3
O=C(CN1CCC(C(=O)c2ccc(F)cc2)CC1)Nc1ccc(F)cc1	none
O=C(C1CCN(C2CCN(C/C(Cl)=C/c3ccccc3)CC2)CC1)N1CCOCC1	L major viab 96.9
Fc1ccccc1-c1csc(=Nc2cccnc2)n1CCCn1ccnc1	L major viab 76
NS(=O)(=O)c1ccc(CCNC(=O)COC(=O)C2CCCN2C(=O)c2cccs2)cc1 (stereo not given)	none
CC(=O)/C=C/c1ccc2ccccc2n1	L major viab 100
COc1ccc(C2C3=C(CCCC3=O)Nc3ccc4ncccc4c32)cc1OC (stereo not given)	L major viab 75
CSCc1ccc(C(=O)NCc2ccc(F)cc2)cc1	L major viab 56
C/C(=N\NC(=O)COc1cc(C)cc(C)c1)c1cccc(NC(=O)C2CCC2)c1	none (no result: Hsp70 activator, L major viab)
CCCNC(=O)COC(=O)c1cc2c(=O)n3ccccc3nc2s1	none
CCC(C)[C@@H](C(=O)Nc1ccc2c(c1)OCO2)N1Cc2ccccc2C1=O (stereo not given in full)	L major viab 61
S=C(Nc1ccc(Cl)cc1)N(CCCN1CCOCC1)Cc1ccco1	L major viab 96
COc1ccc(-c2csc(Nc3ccccc3)[n+]2Cc2ccccc2)cc1	none
CCCc1nc(NCCCOCC)c2nnn(Cc3ccccc3)c2n1	none (no result: Hsp70 activator, L major viab)
CCCCCCCCCCCCS(=O)(=O)CCC(=O)O	none (no result: Hsp70 activator, L major viab)
Cc1ccc(C)c(Oc2cc(NC(=O)CCCn3nc(C)c([N+](=O)[O-])c3C)cc([N+](=O)[O-])c2)c1	HSF-1 act 72
FC(F)(F)c1cccc(N2CCN(CC3CC=CCC3)CC2)c1 (stereo not given)	L major viab 93
O=c1cc2oc3cc(O)c(O)cc3c(-c3ccccc3[N+](=O)[O-])c-2cc1O	none (no result: Hsp70 activator, L major viab)
O=C(Nc1ccc(CN2CCOCC2)cc1)c1ccc(-c2ccc(Br)cc2)o1	L major viab 83
Cc1ccc(S(=O)(=O)Nc2ccccc2CNc2ccccn2)cc1	L major viab 59
O=C(c1ccccc1)c1cc(F)c(N2CCOCC2)cc1Cl	none
O=Nc1c(O)n(Cc2ccc(Cl)c(Cl)c2)c2ccccc12	L major viab 77
COc1ccccc1N1CCN(S(=O)(=O)c2ccc(NC(C)=O)cc2)CC1	none (no result: Hsp70 activator, L major viab)
Cc1ccc(N(CC(O)Cn2c3ccccc3c3ccccc32)S(C)(=O)=O)cc1 (stereo not given)	none
COc1ccc(Cl)cc1NC(=S)N(CCCN1CCOCC1)Cc1cn(C)c2ccccc12	L major viab 99.5
CC(C)CCc1c(O)nc(SCC(=O)N2CCCCCC2)[nH]c1=O	HSF1 inh -74 (no result: Hsp70 activator, L major viab)
COc1ccc(CNC(=S)N/N=C/c2ccncc2)cc1	L major viab 54
O=C(Nn1cnnc1)c1ccc(Cl)c(Cl)c1	none (no result: Hsp70 activator, L major viab)
Cc1ccc(-n2nc3ccc(NC(=O)C(C)C)cc3n2)cc1	none
O=C(CN1CCCCC1)NCCNc1ccc(C(F)(F)F)cc1[N+](=O)[O-]	none
CN1CCN(NC(=O)c2cn(-c3ccccc3)nc2-c2ccc(OC(F)F)cc2)CC1	none
Cc1ccc(C(=O)N/C(=C\c2ccccc2)C(=O)NCc2cccnc2)cc1	none
O=C(NC1CCN(Cc2ccccc2)CC1)c1ccc(Cl)cc1Cl	none (no result: Hsp70 activator, L major viab)
O=C(NCc1ccc(F)cc1)C1CCCN(S(=O)(=O)c2cccc3nsnc23)C1 (stereo not given)	none
COC(CN(C(=O)CCl)C(C(=O)NC1CCCCC1)c1ccccc1C)OC (stereo not given)	L major viab 67.6
NC(=O)c1cc2ccccc2o/c1=N/NC(=O)c1cccs1	none
O=C(Nc1ccc2c(c1)OCO2)C1CCCCN1S(=O)(=O)c1ccccc1 (stereo not given)	L major viab 65.0
Cc1ccc(NC(=S)NC(=O)C2CCCC2)cc1C	none (no result: Hsp70 activator, L major viab)
CCCCNC(=S)NNC(=O)c1csc2ccccc12	HSF-1 act 131
COc1ccc(Cn2c(-c3ccc(OC)cc3)nc3c(c(=O)c4ccccc4n3C)c2=O)cc1	none
CCCc1[nH]nc2c1C(c1ccccc1OC)C(C#N)=C(N)O2 (stereo not given)	none
CC(C)Cc1nc(C(N)=O)c2[nH]c(=O)n(-c3ccc(F)cc3)c2n1	none
O=c1c(Cl)c(Cl)cnn1-c1ccccc1	HSF1 inh -96, L major viab 90
O=[N+]([O-])c1ccccc1/C=N\Nc1nccs1	HSF-1 act 78 (no result: Hsp70 activator, L major viab)
COCCCN(Cc1ccco1)C(=O)CSc1nc2ncccc2[nH]1	HSF1 inh -55 (no result: Hsp70 activator, L major viab)
O=C1C(NS(=O)(=O)c2ccc(Cl)cc2)=C(N2CCCCC2)C(=O)c2ccccc21	L major viab 89
O=C1NC(=Nc2ccccc2)c2ccc([N+](=O)[O-])cc21	L major viab 67
COc1ccc(Nc2nc(Nc3ccc(OC)cc3)nc(-n3[nH]c(=O)c(C)c3C)n2)cc1	HSF1 inh -63, L major viab 100
CC1(C)C/C(=N\NC(=S)Nc2ccccc2F)c2cc(O)ccc2O1	L major viab 80
CN1CCN(C(=O)c2cc([N+](=O)[O-])cc([N+](=O)[O-])c2)CC1	HSF1 inh -64 (no result: Hsp70 activator, L major viab)
COc1ccc(Nc2oc(COc3ccc(Cl)cc3)nc2C#N)cc1	none
O=C(Nc1cccc(Cl)c1)N1CCN(Cc2ccccc2)CC1	none
O=c1[nH]c2ccccc2nc1-c1ccccc1	none (no result: Hsp70 activator, L major viab)
Cc1ccc(/C=C/C(=O)Nc2ccc(S(=O)(=O)Nc3cc(C)nc(C)n3)cc2)cc1	HSF-1 act 64 (no result: Hsp70 activator, L major viab)
COc1ccc(OCc2cccc(C(=O)NN)c2)cc1	HSF1 inh -66
CCCCOc1ccc(Br)cc1/C(C)=N/NC1=NCCN1	L major viab 101
O=C(O)CCN1C(=O)/C(=C\c2ccc(-c3nc4ccccc4s3)o2)SC1=S	none
CC(C)C1CC(CCNCc2ccc(N(C)C)cc2)(c2ccccc2)CCO1 (stereo not given)	L major viab 98
CC(C)N1CC(O)=C(c2nc3ccccc3[nH]2)C1=N	none
Cc1cccc(C(CC(=O)NCc2ccco2)c2ccccc2)c1O (stereo not given)	none
COc1ccc2[nH]c(C)c(CCN(Cc3cccs3)C(=S)Nc3ccccc3)c2c1	T cruzi repl 58
CCCc1nc2ccc(NC(C)=O)cc2c(=O)n1Cc1ccc(Cl)cc1	HSF-1 act 60, L major viab 83
CCc1ccc(CNC(=O)CCn2ccc3cc(S(=O)(=O)N4CCCC4)ccc32)cc1	none (no result: Hsp70 activator, L major viab)
